Laboratory results taken from PMC6260803 (Angewandte Chemie (International ed. in English), 2015).
Residues, ends and D or L forms follow the SMILES beside them. *: point of attachment. X1 = O=C(CO[C@H]1O[C@H](CO)[C@@H](O)[C@H](O)[C@@H]1O)*

Columns and labels:
griffithsin (GRFT) = griffithsin (GRFT) (Griffithsia sp., UniProt P84801); format: binding
immobilized GRFT = immobilized GRFT (Griffithsia sp., UniProt P84801); assay: SPR analysis of binding to immobilized GRFT; conditions: run in triplicate; for binding response to immobilized GRFT (in words): SPR sensorgrams; for dissociation rate (koff) from GRFT (in words) / association rate (kon) to GRFT (in words): SPR, immobilized GRFT
How it was run: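 Glycopeptide high-mannose mimetics with varied mannose valency and spacing were passed over immobilized griffithsin, with a nonglycosylated peptide as negative control. Runs were in triplicate. Sensorgrams and Langmuir binding curves were generated, and association and dissociation rates were assessed from the sensorgrams.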

[1] = isothermal titration calorimetry, binding to GRFT, value ± spread

Chain of griffithsin (GRFT) (P84801 whole entry): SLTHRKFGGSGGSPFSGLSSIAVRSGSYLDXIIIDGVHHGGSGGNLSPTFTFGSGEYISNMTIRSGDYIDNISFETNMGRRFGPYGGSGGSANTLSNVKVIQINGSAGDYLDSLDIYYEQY
Chain of immobilized GRFT (P84801 whole entry): as above

Molecule | n (stoichiometry of binding) (griffithsin (GRFT); [1]) | stoichiometry of binding to GRFT (rounded, as stated in text) (griffithsin (GRFT); ITC) | dissociation rate (koff) from GRFT (in words) (immobilized GRFT) | other results
CC(=O)N[C@@H](CCCCNC(=O)CO[C@H]1O[C@H](CO)[C@@H](O)[C@H](O)[C@@H]1O)C(=O)NCC(=O)N[C@@H](CCCCNC(=O)CO[C@H]1O[C@H](CO)[C@@H](O)[C@H](O)[C@@H]1O)C(N)=O [Compound 1] | 1.56 ± 0.01 | – | – | binding response to immobilized GRFT (in words) (immobilized GRFT): weakest response of any of the glycopeptides
CC(=O)N[C@@H](CCCCNC(=O)CO[C@H]1O[C@H](CO)[C@@H](O)[C@H](O)[C@@H]1O)C(=O)NCC(=O)N[C@@H](CCCCNC(=O)CO[C@H]1O[C@H](CO)[C@@H](O)[C@H](O)[C@@H]1O)C(=O)NCC(=O)N[C@@H](CCCCNC(=O)CO[C@H]1O[C@H](CO)[C@@H](O)[C@H](O)[C@@H]1O)C(N)=O [Compound 2] | 0.96 ± 0.24 | 1 | – | –
CC(=O)N[C@@H](CCCCNC(=O)CO[C@H]1O[C@H](CO)[C@@H](O)[C@H](O)[C@@H]1O)C(=O)NCC(=O)N[C@@H](CCCCNC(=O)CO[C@H]1O[C@H](CO)[C@@H](O)[C@H](O)[C@@H]1O)C(=O)NCC(=O)N[C@@H](CCCCNC(=O)CO[C@H]1O[C@H](CO)[C@@H](O)[C@H](O)[C@@H]1O)C(=O)NCC(=O)N[C@@H](CCCCNC(=O)CO[C@H]1O[C@H](CO)[C@@H](O)[C@H](O)[C@@H]1O)C(N)=O [Compound 3] | 0.68 ± 0.03 | – | – | –
CC(=O)N[C@@H](CCCCNC(=O)CO[C@H]1O[C@H](CO)[C@@H](O)[C@H](O)[C@@H]1O)C(=O)NCC(=O)N[C@@H](CCCCNC(=O)CO[C@H]1O[C@H](CO)[C@@H](O)[C@H](O)[C@@H]1O)C(=O)NCC(=O)N[C@@H](CCCCNC(=O)CO[C@H]1O[C@H](CO)[C@@H](O)[C@H](O)[C@@H]1O)C(=O)NCC(=O)N[C@@H](CCCCNC(=O)CO[C@H]1O[C@H](CO)[C@@H](O)[C@H](O)[C@@H]1O)C(=O)NCC(=O)N[C@@H](CCCCNC(=O)CO[C@H]1O[C@H](CO)[C@@H](O)[C@H](O)[C@@H]1O)C(=O)NCC(=O)N[C@@H](CCCCNC(=O)CO[C@H]1O[C@H](CO)[C@@H](O)[C@H](O)[C@@H]1O)C(N)=O [Compound 4] | 0.52 ± 0.05 | 0.5 | significantly slower rate than Km3G1 and Km4G1 | –
CC(=O)N[C@@H](CCCCNC(=O)CO[C@H]1O[C@H](CO)[C@@H](O)[C@H](O)[C@@H]1O)C(=O)NCC(=O)NCC(=O)N[C@@H](CCCCNC(=O)CO[C@H]1O[C@H](CO)[C@@H](O)[C@H](O)[C@@H]1O)C(=O)NCC(=O)NCC(=O)N[C@@H](CCCCNC(=O)CO[C@H]1O[C@H](CO)[C@@H](O)[C@H](O)[C@@H]1O)C(N)=O [Compound 5] (Ac-K(X1)GGK(X1)GGK(X1)-NH2; N-terminus and C-terminus assumed) | 1.16 ± 0.25 | – | – | –
CC(=O)N[C@@H](CCCCNC(=O)CO[C@H]1O[C@H](CO)[C@@H](O)[C@H](O)[C@@H]1O)C(=O)N[C@@H](CCCCNC(=O)CO[C@H]1O[C@H](CO)[C@@H](O)[C@H](O)[C@@H]1O)C(=O)N[C@@H](CCCCNC(=O)CO[C@H]1O[C@H](CO)[C@@H](O)[C@H](O)[C@@H]1O)C(N)=O [Compound 6] | 0.98 ± 0.11 | – | – | –
CC(=O)N[C@@H](CCCNC(=O)CO[C@H]1O[C@H](CO)[C@@H](O)[C@H](O)[C@@H]1O)C(=O)N[C@@H](CCCNC(=O)CO[C@H]1O[C@H](CO)[C@@H](O)[C@H](O)[C@@H]1O)C(=O)N[C@@H](CCCNC(=O)CO[C@H]1O[C@H](CO)[C@@H](O)[C@H](O)[C@@H]1O)C(N)=O [Compound 7] | 0.94 ± 0.19 | 1 | – | –
CC(=O)N[C@@H](CNC(=O)CO[C@H]1O[C@H](CO)[C@@H](O)[C@H](O)[C@@H]1O)C(=O)N[C@@H](CNC(=O)CO[C@H]1O[C@H](CO)[C@@H](O)[C@H](O)[C@@H]1O)C(=O)N[C@@H](CNC(=O)CO[C@H]1O[C@H](CO)[C@@H](O)[C@H](O)[C@@H]1O)C(N)=O [Compound 8] | 1.38 ± 0.17 | 1.5 | by far the slowest dissociation rate | –
NC(=O)[C@H](CCCCNC(=O)[C@H](CCCCNC(=O)CO[C@H]1O[C@H](CO)[C@@H](O)[C@H](O)[C@@H]1O)NC(=O)CO[C@H]1O[C@H](CO)[C@@H](O)[C@H](O)[C@@H]1O)NC(=O)[C@H](CCCCNC(=O)CO[C@H]1O[C@H](CO)[C@@H](O)[C@H](O)[C@@H]1O)NC(=O)CO[C@H]1O[C@H](CO)[C@@H](O)[C@H](O)[C@@H]1O [Compound 10] | 1.96 ± 0.09 | 2 | very slow koff rates | association rate (kon) to GRFT (in words) (immobilized GRFT): slower kon rates
NC(=O)[C@H](CCCCNC(=O)CNC(=O)[C@H](CCCCNC(=O)CO[C@H]1O[C@H](CO)[C@@H](O)[C@H](O)[C@@H]1O)NC(=O)CO[C@H]1O[C@H](CO)[C@@H](O)[C@H](O)[C@@H]1O)NC(=O)CNC(=O)[C@H](CCCCNC(=O)CO[C@H]1O[C@H](CO)[C@@H](O)[C@H](O)[C@@H]1O)NC(=O)CO[C@H]1O[C@H](CO)[C@@H](O)[C@H](O)[C@@H]1O [Compound 11] | 1.45 ± 0.12 | 1.5 | very slow koff rates | association rate (kon) to GRFT (in words) (immobilized GRFT): slower kon rates
NC(=O)[C@H](CCCCNC(=O)[C@H](CCCCNC(=O)CNC(=O)CO[C@H]1O[C@H](CO)[C@@H](O)[C@H](O)[C@@H]1O)NC(=O)CNC(=O)CO[C@H]1O[C@H](CO)[C@@H](O)[C@H](O)[C@@H]1O)NC(=O)[C@H](CCCCNC(=O)CNC(=O)CO[C@H]1O[C@H](CO)[C@@H](O)[C@H](O)[C@@H]1O)NC(=O)CNC(=O)CO[C@H]1O[C@H](CO)[C@@H](O)[C@H](O)[C@@H]1O [Compound 12] | 1.08 ± 0.08 | 1 | – | Kd lower compared to glycopeptides 10 and 11 (griffithsin (GRFT); ITC, Kd of 12 versus 10 and 11): approximately 30 fold
CC(=O)N[C@@H]1[C@@H](O)[C@H](O[C@@H]2O[C@H](CO)[C@@H](O[C@@H]3O[C@H](CO[C@H]4O[C@H](CO[C@H]5O[C@H](CO)[C@@H](O)[C@H](O)[C@@H]5O[C@H]5O[C@H](CO)[C@@H](O)[C@H](O)[C@@H]5O)[C@@H](O)[C@H](O[C@H]5O[C@H](CO)[C@@H](O)[C@H](O)[C@@H]5O[C@H]5O[C@H](CO)[C@@H](O)[C@H](O)[C@@H]5O)[C@@H]4O)[C@@H](O)[C@H](O[C@H]4O[C@H](CO)[C@@H](O)[C@H](O)[C@@H]4O[C@H]4O[C@H](CO)[C@@H](O)[C@H](O)[C@@H]4O[C@H]4O[C@H](CO)[C@@H](O)[C@H](O)[C@@H]4O)[C@@H]3O)[C@H](O)[C@H]2NC(C)=O)[C@@H](CO)O[C@H]1NC(=O)C[C@H](N)C(=O)O [Compound 14, Man9GlcNAc2Asn, reference compound] | 1.39 ± 0.12 | – | slower koff rate than nonamannoside 13 | Kd (griffithsin (GRFT); [1]): 540 ± 270 nM
chitobiose [reference compound] | – | – | – | binding response to immobilized GRFT (in words) (immobilized GRFT): Negligible binding
pentamannoside [reference compound] | – | – | – | binding response to immobilized GRFT (in words) (immobilized GRFT): Negligible binding
